Assay results reported in ChEMBL document CHEMBL4038321, “Design, Synthesis, and Pharmacokinetics of a Bone-Targeting Dual-Action Prodrug for the Treatment of Osteoporosis” (J Med Chem, 2017).

Columns and labels:
Bone [1] = test: Drug uptake in Sprague-Dawley rat bone at 31 uCi, iv after 6 hrs by scintillation counting method; format: ADME, organism-based, Bone element; settings: in vivo
Method in brief: (§1)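 Three female Sprague Dawley rats, about 23 weeks old. IV tail-vein dose of 5 mg/kg 3H-conjugate (31.0 µCi/rat) in 10% Poloxamer 188, pH 8.0 with NaHCO3, diluted 1:1 with PBS. Blood was drawn at 0.5 to 6 h. At 6 h tissues, including long bones, were taken and analysed for radioactivity by oxidation and scintillation counting.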

Kidney [2] = test: Drug uptake in Sprague-Dawley rat kidney at 8.9 uCi, iv administered as bolus dose after 28 days; format: ADME, organism-based; settings: in vivo, 672 h
Method in brief: (§2)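 Female Sprague Dawley rats, about 13 weeks old, in five groups of three. Single IV tail-vein bolus of mixed 3H-conjugate (8.90 µCi/rat) and 14C-conjugate (1.77 µCi/rat), total dose 5.0 mg/kg. Vehicle was 10% Poloxamer 188, brought to pH 8.0 with NaHCO3, then diluted with an equal volume of PBS. Groups were killed at 6 h, 1, 7, 14 and 28 days. Tissues and femurs were incinerated in a biological oxidizer. Values are % of administered dose, with skeleton taken as 8% of body weight, averaged over three rats.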

Spleen [3] = test: Drug uptake in Sprague-Dawley rat spleen at 8.9 uCi, iv administered as bolus dose after 7 days; format: ADME, organism-based; settings: in vivo, 168 h
Method in brief: (§3)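 Female Sprague Dawley rats, about 13 weeks old on arrival, in five groups of three. Single IV tail-vein bolus of mixed [3H]- and [14C]-labelled conjugate (8.90 and 1.77 µCi/rat), total 5.0 mg/kg. Vehicle was 10% Poloxamer 188 adjusted to pH 8.0 with NaHCO3, then diluted with an equal volume of PBS. Groups killed at 6 h, 1, 7, 14 and 28 days. Spleen radioactivity measured by oxidizer incineration and reported as percent of administered dose, averaged over three rats.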

Plasma [4] = test: Drug metabolism in rat plasma assessed as tritium label liberation preincubated with rat plasma followed by bovine bone powder addition measured after 24 hrs; format: ADME, cell-free
Method in brief: (§4)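 Tritium-labelled conjugate incubated in rat plasma at 37 °C. At fixed times the incubate was stirred with bovine bone powder to adsorb intact conjugate and any cleaved bisphosphonate. Unbound radioactivity in the supernatant was then counted as liberated label.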

Spleen [5] = test: Drug uptake in Sprague-Dawley rat spleen at 8.9 uCi, iv administered as bolus dose after 14 days; format: ADME, organism-based; settings: in vivo, 336 h; method in brief: as §3
Bone [6] = test: Drug uptake in Sprague-Dawley rat bone at 8.9 uCi, iv administered as bolus dose after 14 days; format: ADME, organism-based, Bone element; settings: in vivo, 336 h; method in brief: as §2
[7] = Drug metabolism in rat plasma at 100 uM measured after 24 hrs by HPLC analysis; format: ADME, cell-free; settings: read-out: Drug metabolism
Method in brief: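 Conjugate incubated in rat plasma at 37 °C for 24 h and compared with inactivated control plasma. Aliquots were taken at 0, 1, 2, 4 and 24 h and quenched with methanol containing 1.0 M HCl, then centrifuged. Remaining conjugate in the supernatant was quantified by reverse-phase HPLC with UV detection at 254 nm.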

Liver [8] = test: Drug uptake in Sprague-Dawley rat liver at 31 uCi, iv after 6 hrs by scintillation counting method; format: ADME, organism-based; settings: in vivo; method in brief: as §1
Heart [9] = test: Drug uptake in Sprague-Dawley rat heart at 8.9 uCi, iv administered as bolus dose after 1 day; format: ADME, organism-based; settings: in vivo, 24 h; method in brief: as §2
Spleen [10] = test: Drug uptake in Sprague-Dawley rat spleen at 8.9 uCi, iv administered as bolus dose after 6 hrs; format: ADME, organism-based; settings: in vivo; method in brief: as §3
Rattus norvegicus [11] = test: Toxicity in Sprague-Dawley rat assessed as behavioral change at 8.9 uCi, iv administered as bolus dose after 28 dyas; format: organism-based; settings: in vivo
Method in brief: (§5)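 Same dual-label study: female Sprague Dawley rats got one IV tail-vein bolus of [3H] (8.90 µCi) plus [14C] (1.77 µCi) conjugate, total 5.0 mg/kg, in Poloxamer 188/PBS vehicle at pH 8.0. Groups of three were sacrificed up to 28 days after dosing.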

Liver [12] = test: Drug uptake in Sprague-Dawley rat liver at 8.9 uCi, iv administered as bolus dose after 14 days; format: ADME, organism-based; settings: in vivo, 336 h; method in brief: as §2
Bone [13] = test: Drug uptake in Sprague-Dawley rat bone at 8.9 uCi, iv administered as bolus dose after 1 day; format: ADME, organism-based, Bone element; settings: in vivo, 24 h; method in brief: as §2
Heart [14] = test: Drug uptake in Sprague-Dawley rat heart at 8.9 uCi, iv administered as bolus dose after 7 days; format: ADME, organism-based; settings: in vivo, 168 h; method in brief: as §2
Brain [15] = test: Drug uptake in Sprague-Dawley rat brain at 8.9 uCi, iv administered as bolus dose after 1 day; format: ADME, organism-based; settings: in vivo, 24 h; method in brief: as §2
Spleen [16] = test: Drug uptake in Sprague-Dawley rat spleen at 8.9 uCi, iv administered as bolus dose after 1 day; format: ADME, organism-based; settings: in vivo, 24 h; method in brief: as §3
Kidney [17] = test: Drug uptake in Sprague-Dawley rat kidney at 8.9 uCi, iv administered as bolus dose after 7 days; format: ADME, organism-based; settings: in vivo, 168 h; method in brief: as §2
Brain [18] = test: Drug uptake in Sprague-Dawley rat brain at 8.9 uCi, iv administered as bolus dose after 6 hrs; format: ADME, organism-based; settings: in vivo; method in brief: as §2
Liver [19] = test: Drug uptake in Sprague-Dawley rat liver at 8.9 uCi, iv administered as bolus dose after 7 days; format: ADME, organism-based; settings: in vivo, 168 h; method in brief: as §2
Bone [20] = test: Drug uptake in Sprague-Dawley rat bone at 8.9 uCi, iv administered as bolus dose after 7 days; format: ADME, organism-based, Bone element; settings: in vivo, 168 h; method in brief: as §2
Rattus norvegicus [21] = test: Toxicity in Sprague-Dawley rat assessed as unusual reaction at 8.9 uCi, iv administered as bolus dose after 28 dyas; format: organism-based; settings: in vivo; method in brief: as §5
Rattus norvegicus [22] = test: Toxicity in Sprague-Dawley rat at 31 uCi, iv administered via tail vein after 6 hrs; format: organism-based; settings: in vivo
Method in brief: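 Three female Sprague Dawley rats, about 23 weeks old on arrival, received an IV tail-vein injection of 5 mg/kg conjugate with 31.0 µCi [3H] per rat. Vehicle was 10% Poloxamer 188 adjusted to pH 8.0 with NaHCO3 and diluted 1:1 with PBS. Tolerability was observed over 6 h with blood sampling, and the study ended at 6 h.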

Bone [23] = test: Drug uptake in Sprague-Dawley rat bone at 8.9 uCi, iv administered as bolus dose after 6 hrs; format: ADME, organism-based, Bone element; settings: in vivo; method in brief: as §2
Liver [24] = test: Drug uptake in Sprague-Dawley rat liver at 8.9 uCi, iv administered as bolus dose after 28 days; format: ADME, organism-based; settings: in vivo, 672 h; method in brief: as §2
Kidney [25] = test: Drug uptake in Sprague-Dawley rat kidney at 8.9 uCi, iv administered as bolus dose after 14 days; format: ADME, organism-based; settings: in vivo, 336 h; method in brief: as §2
Liver [26] = test: Drug uptake in Sprague-Dawley rat liver at 8.9 uCi, iv administered as bolus dose after 6 hrs; format: ADME, organism-based; settings: in vivo; method in brief: as §2
Liver [27] = test: Drug uptake in Sprague-Dawley rat liver at 8.9 uCi, iv administered as bolus dose after 1 day; format: ADME, organism-based; settings: in vivo, 24 h; method in brief: as §2
Serum = test: Drug metabolism in rat serum assessed as tritium label liberation preincubated with bovine bone powder followed by rat serum addition measured after 24 hrs; format: ADME, cell-free
Method in brief: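 Tritium-labelled conjugate first bound to bovine bone powder for 30 min in buffer. The powder was filtered, resuspended and incubated in fresh rat serum. Buffer and inactivated serum were run alongside. Tritium liberated after 24 h was measured.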

Plasma [28] = test: Drug metabolism in rat plasma assessed as tritium label liberation preincubated with rat plasma followed by bovine bone powder addition measured after 4 hrs; format: ADME, cell-free; method in brief: as §4
Plasma [29] = test: Drug metabolism in rat plasma assessed as tritium label liberation preincubated with rat plasma followed by bovine bone powder addition measured after 30 mins; format: ADME, cell-free; settings: 0.5 h; method in brief: as §4
Heart [30] = test: Drug uptake in Sprague-Dawley rat heart at 8.9 uCi, iv administered as bolus dose after 6 hrs; format: ADME, organism-based; settings: in vivo; method in brief: as §2
Spleen [31] = test: Drug uptake in Sprague-Dawley rat spleen at 8.9 uCi, iv administered as bolus dose after 28 days; format: ADME, organism-based; settings: in vivo, 672 h; method in brief: as §3
Kidney [32] = test: Drug uptake in Sprague-Dawley rat kidney at 8.9 uCi, iv administered as bolus dose after 6 hrs; format: ADME, organism-based; settings: in vivo; method in brief: as §2
Kidney [33] = test: Drug uptake in Sprague-Dawley rat kidney at 8.9 uCi, iv administered as bolus dose after 1 day; format: ADME, organism-based; settings: in vivo, 24 h; method in brief: as §2
Bone [34] = test: Drug uptake in Sprague-Dawley rat bone at 8.9 uCi, iv administered as bolus dose after 28 days; format: ADME, organism-based, Bone element; settings: in vivo, 672 h; method in brief: as §2

[3H]c1ccc(C(F)(F)[C@@H](/C=C/[C@H]2CCC(=O)N2CCCCCCC(=O)OCC)OC(=O)Cc2ccc(COC(=O)N[C@@H](CC(C)C)C(=O)N[C@@H](CCCNC(=N)N)C(=O)Nc3ccc(COC(=O)NCCCC(O)(P(=O)(O)O)P(=O)(O)O)cc3)cc2)cc1
Drug uptake (Bone [1]): 2.5 %ID | Drug uptake (Kidney [2]): 0.017 %ID | Drug uptake (Spleen [3]): 0.076 %ID | Drug metabolism (Plasma [4]): 53% | Drug uptake (Spleen [5]): 0.039 %ID | Drug uptake (Bone [6]): 0.8 %ID | metabolised at 24 h, 100 µM [7]: 55% | Drug uptake (Liver [8]): Active | Drug uptake (Heart [9]): 0.021 %ID | Drug uptake (Spleen [10]): 0.35 %ID | Activity (Rattus norvegicus [11]): Non-Toxic | Drug uptake (Liver [12]): 0.3 %ID | Drug uptake (Bone [13]): 2.12 %ID | Drug uptake (Heart [14]): 0.014 %ID | Drug uptake (Brain [15]): 0.025 %ID | Drug uptake (Spleen [16]): 0.22 %ID | Drug uptake (Kidney [17]): 0.053 %ID | Drug uptake (Brain [18]): 0.022 %ID | Drug uptake (Liver [19]): 0.48 %ID | Drug uptake (Bone [20]): 1.3 %ID | Activity (Rattus norvegicus [21]): Non-Toxic | Activity (Rattus norvegicus [22]): Toxic | Drug uptake (Bone [23]): 2.1 %ID | Drug uptake (Liver [24]): 0.08 %ID | Drug uptake (Kidney [25]): 0.026 %ID | Drug uptake (Liver [26]): 8.95 %ID | Drug uptake (Liver [27]): 2.33 %ID | Drug metabolism (Serum): < 3% | Drug metabolism (Plasma [28]): 44% | Drug metabolism (Plasma [29]): 27% | Drug uptake (Heart [30]): 0.025 %ID | Drug uptake (Spleen [31]): 0.037 %ID | Drug uptake (Kidney [32]): 0.21 %ID | Drug uptake (Kidney [33]): 0.11 %ID | Drug uptake (Bone [34]): 0.74 %ID
